Measured values of several laboratories.
Organism: Plasmodium falciparum
Observed: parasite growth

CCCC1CCN(c2cc3c(cc2F)c(=O)c(-c2nc(C)no2)cn3CC)CC1
EC50 (3D7; 72 h; blood stage): 8 nM

Cc1ccc(Nc2ccnc3cc(-c4ccc(S(=O)(=O)N5CCN(C)CC5)cc4)ccc23)cc1Cl
EC50 (D6; drug-resistant strain, blood stage): 64 nM

O=C(Nc1cc(F)ccc1C(=O)O)c1ccc(-c2ccccc2)cc1
inhibition (SYBR Green; NF54; 10 µM; 96 h; blood stage): 17.2%

CCn1cc(C(=O)O)c(=O)c2cc(F)c(N3CCC(C)CC3)cc21
EC50 (3D7; 72 h; blood stage): > 10000 nM

O=C(Nc1c(F)cccc1C(=O)O)c1ccc(-c2ccccc2)cc1
inhibition (NF54; 2 µM; 48 h; gametocyte): 38.8%

CCN(CC)CCCC(C)Nc1ccnc2cc(Cl)ccc12 (centres unmarked)
IC50 (D6; blood stage): 30 nM

O=C(c1ccc(Nc2nccc(-c3ccc4ccccc4c3)n2)cc1)N1CCC(N2CCCC2)CC1
inhibition (SYBR Green; 3D7; 1 µM; blood stage): > 75%

CCOC(=O)c1cn(CC)c2cc(N3CCC(C)CC3)c(F)cc2c1=O
EC50 (3D7; 72 h; blood stage): 28 nM

CN1CCN(c2ccnc(Nc3ccc4c(Nc5ccc(OCc6cccc(F)c6)c(Cl)c5)ccnc4c3)n2)CC1
EC50 (D6; drug-resistant strain, blood stage): 25 nM

Cc1cccc(C(=O)O)c1NC(=O)c1cccc(-c2ccccc2)c1
inhibition (NF54; 2 µM; 48 h; gametocyte): 31.8%

COc1cnc(Nc2ccnc3cc(-c4ccc(S(=O)(=O)N5CCN(C)CC5)cc4)ccc23)cn1
EC50 (D6; drug-resistant strain, blood stage): 130 nM

Cc1ccc(-c2ccccc2C(=O)Nc2c(C)cccc2C(=O)O)cc1
inhibition (NF54; 2 µM; 48 h; gametocyte): 55%

CCn1cc(-c2nnc(-c3cccnc3)o2)c(=O)c2cc(F)c(N3CCC(C)CC3)cc21
EC50 (3D7; 72 h; blood stage): > 10000 nM

c1cnc(Nc2ccnc3cc(-c4cn[nH]c4)ccc23)cn1
EC50 (D6; drug-resistant strain, blood stage): 940 nM

O=C(Nc1ccc(F)cc1C(=O)O)c1ccc(-c2ccccc2)cc1
inhibition (SYBR Green; NF54; 10 µM; 96 h; blood stage): 12.7%

CN1CCN(c2ncc(-c3ccc4c(Nc5cnccn5)ccnc4c3)cn2)CC1
EC50 (D6; drug-resistant strain, blood stage): 26 nM

CCn1cc(-c2nc(C)no2)c(=O)c2cc(F)c(N3CCC(Cc4ccccc4)CC3)cc21
EC50 (3D7; 72 h; blood stage): 9 nM
